From ChEMBL document CHEMBL1155165, “SB-431542, a transforming growth factor beta inhibitor, impairs Trypanosoma cruzi infection in cardiomyocytes and parasite cycle completion” (2007)
The source made the active and inactive calls. The rule behind the calls is not given here.

What was measured:
[1] = tested on: Trypanosoma cruzi; assay: Antitrypanosomal activity against Trypanosoma cruzi Y in mouse cardiomyocytes assessed as inhibition of trypomastigote release at 10 uM after 96 hrs; type: functional, organism-based
In short: (§1)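 Cardiomyocytes were infected with Y strain trypomastigotes (10:1 parasite:host) and kept with or without 10 μM inhibitor throughout. Parasites released at 96 h postinfection were counted and reported as 10^4. Trypomastigotes were scored separately from nontrypomastigote forms (amastigotes plus epimastigote-like forms).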

[2] = tested on: Trypanosoma cruzi; assay: Antitrypanosomal activity against Trypanosoma cruzi Y in mouse cardiomyocytes assessed as reduction of intracellular amastigotes at 10 uM by Giemsa staining; type: functional, organism-based
In short: (§2)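 Primary mouse embryo cardiomyocytes were seeded at 1 × 10^5 cells/well for 24 h at 37°C in 5% CO2. Cells were pretreated for 1 h with 10 μM inhibitor or vehicle, and treatment was kept throughout. They were infected with Y strain trypomastigotes at 10:1 parasite:host. At 24, 48, 72 and 96 h postinfection cells were Bouin-fixed and Giemsa-stained. Parasites per infected cell were counted over 400 cells on two coverslips. Mean ± SD of three experiments.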

[3] = tested on: Trypanosoma cruzi; assay: Antitrypanosomal activity against Trypanosoma cruzi Y in mouse cardiomyocytes assessed as induction of parasite apoptosis at 10 uM after 72 hrs postinfection by TUNEL method; type: functional
In short: (§3)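 Y strain-infected cardiomyocytes were kept with or without 10 μM inhibitor, grown on coverslips. They were fixed in 4% paraformaldehyde for 20 min at 4°C and permeabilized with 0.1% Triton X-100 in 0.1% sodium citrate for 2 min at 4°C. TUNEL labelling ran 60 min at 37°C, followed by DAPI counterstain. The percentage of TUNEL-positive parasites was scored at 72 and 96 h postinfection by epifluorescence.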

[4] = tested on: Trypanosoma cruzi; assay: Antitrypanosomal activity against Trypanosoma cruzi Y in mouse cardiomyocytes assessed as number of trypomastigote release at 10 uM after 96 hrs; type: functional; in short: as §1
[5] = tested on: Trypanosoma cruzi; assay: Antitrypanosomal activity against Trypanosoma cruzi Y in mouse cardiomyocytes assessed as number of intracellular parasites per infected cell at 10 uM after 72 hrs postinfection by Giemsa staining; type: functional; in short: as §2
[6] = tested on: Cardiomyocyte; assay: Inhibition of TGF-beta-1-induced Smad2 phosphorylation in mouse embryo cardiomyocytes at 10 uM by immunoblot; type: functional, cell-based
In short: (§4)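 Mouse embryo cardiomyocytes were pretreated for 1 h with or without 10 μM inhibitor. They were then given 2 ng/ml TGF-β1 or T. cruzi Dm28c for 1 h. Cells were lysed in RIPA buffer, pH 8.0, and 20 μg lysate was run on 12% SDS-PAGE. Blots were probed for phospho-Smad2, with α-tubulin as loading control.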

[7] = tested on: Trypanosoma cruzi; assay: Inhibition of invasion of Trypanosoma cruzi Y in mouse embryo cardiomyocytes assessed as pathogen infection at 10 uM for 1 hr measured at 4 hrs postinfection; type: functional, organism-based
In short: (§5)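 Mouse embryo cardiomyocytes were pretreated for 1 h with 10 μM inhibitor or left untreated. They were infected with Dm28c or Y strain trypomastigotes at 10:1 parasite:host. Cells were fixed at 4 h postinfection and Giemsa-stained. The percentage of infected cells was counted over 400 cells per slide on two coverslips. Control and treated cells were compared by t test.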

[8] = tested on: Trypanosoma cruzi; assay: Antitrypanosomal activity against Trypanosoma cruzi Y in mouse cardiomyocytes assessed as number of intracellular parasites per infected cell at 10 uM after 96 hrs postinfection by Giemsa staining; type: functional; in short: as §2
[9] = tested on: Trypanosoma cruzi; assay: Inhibition of Trypanosoma cruzi Y infection-induced TGFbeta signaling in mink C32 cells at 10 uM by luciferase based assay; type: functional, organism-based
In short: (§6)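 C32 cells are Mv1Lu mink lung cells stably carrying a PAI promoter-luciferase reporter. Cells were plated at 1 × 10^5/well in 5% FCS and switched to 0.1% FCS after 3 h. They were stimulated with TGF-β1 2 ng/ml or live Y strain trypomastigotes, 1 × 10^6 to 4 × 10^6 parasites, with or without 10 μM inhibitor. Luciferase (RLU) was read after 20 h. Mean ± SD of three experiments.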

[10] = tested on: Trypanosoma cruzi; assay: Antitrypanosomal activity against Trypanosoma cruzi Y in mouse cardiomyocytes assessed as number of intracellular parasites per infected cell at 10 uM after 48 hrs postinfection by Giemsa staining; type: functional; in short: as §2
[11] = tested on: Trypanosoma cruzi; assay: Inhibition of invasion of Trypanosoma cruzi Dm28C in mouse embryo cardiomyocytes assessed as pathogen infection at 10 uM for 1 hr measured at 4 hrs postinfection; type: functional, organism-based; in short: as §5
[12] = tested on: Trypanosoma cruzi; assay: Antitrypanosomal activity against Trypanosoma cruzi Y in mouse cardiomyocytes assessed as number of intracellular parasites per infected cell at 10 uM after 24 hrs postinfection by Giemsa staining; type: functional; in short: as §2
[13] = tested on: Trypanosoma cruzi; assay: Antitrypanosomal activity against Trypanosoma cruzi Y in mouse cardiomyocytes assessed as number of nontrypomastigote release at 10 uM after 96 hrs; type: functional; in short: as §1
[14] = tested on: Trypanosoma cruzi; assay: Antitrypanosomal activity against Trypanosoma cruzi Y in mouse cardiomyocytes assessed as induction of parasite apoptosis at 10 uM after 96 hrs postinfection by TUNEL method; type: functional; in short: as §3
[15] = tested on: C32; assay: Inhibition of TGFbeta signaling in mink C32 cells at 10 uM by luciferase based assay; type: functional, cell-based; settings: Neovison vison; in short: as §6
[16] = tested on: Trypanosoma cruzi; assay: Inhibition of Trypanosoma cruzi Dm28C infection-induced Smad2 phosphorylation in mouse embryo cardiomyocytes at 10 uM by immunoblot; type: functional, organism-based; in short: as §4

With NC(=O)c1ccc(-c2nc(-c3ccccn3)c(-c3ccc4c(c3)OCO4)[nH]2)cc1 [SB-431542] the Activity [1] was “Active”, the Activity [2] was “Active” and the Activity [3] was 47.9%. For the same compound, the Activity [4] was 19, the Activity [5] was 38 and the Activity [6] was “Active”. The Activity [7] was “Active”, the Activity [8] was 58 and the Activity [9] was “Active”. For the same compound, the Activity [10] was 4.4, the Activity [11] was “Active” and the Activity [12] was 1.4. For the same compound, the Activity [13] was 53, the Activity [14] was 26.5% and the Activity [15] was “Active”. The Activity [16] was “Active”.
